From paper PMC5509056 (FEBS letters, 2017)

Tests used:
[1] = system: rostral supraoptic nucleus (SON) cells; experiment: Spontaneous firing rate; type: cell-based, rat (Sprague Dawley); conditions: 1 μM, six cells in the SON
Procedure, shortened: (§1)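 Coronal hypothalamic slices (250 μm) came from halothane-anaesthetised 20–24-day-old rats, cut in ice-cold sucrose ACSF and warmed to 35°C over 30 min. Slices were held submerged in 32°C ACSF (MgCl2 1.2, CaCl2 2.4 mM) gassed with 95% O2/5% CO2. Neurons were visualised by IR-DIC and patched with 5–8 MΩ pipettes (K-gluconate internal, pH 7.2) for whole-cell current and/or voltage clamp.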

[2] = system: suprachiasmatic nucleus (SCN) cells; experiment: Spontaneous firing rate; type: cell-based, rat (Sprague Dawley); conditions: 1 μM, six cells in the SCN
Procedure, shortened: as §1

[3] = system: supraoptic nucleus (SON) neurons; μ receptor; experiment: Whole cell patch clamp, evoked outward / holding current in SON neurons; type: cell-based, rat (Sprague Dawley); conditions: for holding current response in SON: 1 μM, six cells in the SON
[4] = system: suprachiasmatic nucleus (SCN) cells; experiment: Whole cell patch clamp, holding current in SCN neurons; type: cell-based, rat (Sprague Dawley); conditions: 1 μM, six cells in the SCN
mu-opioid receptor (MOR) = conditions: endomorphins EM1 and EM2; ref [5], [6], [7]; cited from earlier work
[5] = system: rat hippocampus membranes; experiment: Agonist-stimulated [^35S]GTPγS binding in rat hippocampus membranes; type: biochemical, rat (Wistar)

Compound	SFR response in SON [1]	SFR response in SCN [2]	holding current response in SON [3]	holding current response in SCN [4]	binding affinity and selectivity to MOR (in words) (mu-opioid receptor (MOR))	also measured
NH2-TSRTDGTQS-COO^- [Mx-2]	no measurable difference	no measurable difference	no measurable difference	no measurable difference		
Tyr-Pro-Trp-Phe-NH2 [EM1]					high binding affinity and selectivity to the mu-opioid receptor	
CTOP [reference compound]						Mx-1 evoked current amplitude in presence of CTOP ([3]; CTOP 100 nM added to bath with 100 nM Mx-1, six SON neurons): 3.8 ± 2.0 pA
C=CCN1CC[C@]23c4c5ccc(O)c4O[C@H]2C(=O)CC[C@@]3(O)[C@H]1C5 [naloxone, reference compound]						inhibition of agonist effect of Mx-1 in promoting incorporation of γ-GTP ([5]; naloxone saturating concentrations (10 μM) with Mx-1): inhibited the agonist effect of Mx-1
Tyr-Pro-Phe-Phe-NH2 [EM2]					high binding affinity and selectivity to the mu-opioid receptor	
NH2-PPPRSPYSGKGLGPGNLLHSALLPIHCICLC-COO^- [Mx-3]	no measurable difference	no measurable difference	no measurable difference	no measurable difference		agonist-stimulated activity of Mx-3 compared with Mx-1 ([5]; [^35S]GTPγS, rat hippocampus membranes, comparison with Mx-1, discussion): greater than that displayed by Mx-1; [^35S]GTPγS binding at high concentrations (decrease) ([5]; high concentrations, for Mx-1: 1.2, 2.4 and 4.8 μM): not observed
